# Tests used:
# Format in all cases: functional
# MDA-MB-231 = test: Growth inhibition of human MDA-MB-231 cells; conditions: for TGI: read-out: pTGI (converted)
# Malme-3M = test: Growth inhibition of human MALME-3M cells; conditions: for TGI: read-out: pTGI (converted)
# MOLT-4 = test: Growth inhibition of human MOLT4 cells; conditions: for TGI: read-out: pTGI (converted)
# DU-145 = test: Growth inhibition of human DU145 cells; conditions: for TGI: read-out: pTGI (converted)
# A549 [1] = test: Growth inhibition of human A549 cells; conditions: for TGI: read-out: pTGI (converted)
# K562 = test: Growth inhibition of human K562 cells; conditions: for CC50: read-out: pLC50 (the source's name) (converted); for TGI: read-out: pTGI (converted)
# MCF7 = test: Growth inhibition of human MCF7 cells; conditions: for CC50: read-out: pLC50 (the source's name) (converted); for TGI: read-out: pTGI (converted)
# HCT-15 = test: Growth inhibition of human HCT15 cells; conditions: for TGI: read-out: pTGI (converted)
# MDA-MB-468 = test: Growth inhibition of human MDA-MB-468 cells; conditions: for TGI: read-out: pTGI (converted)
# SK-OV-3 = test: Growth inhibition of human SKOV3 cells; conditions: for TGI: read-out: pTGI (converted)
# SF-539 = test: Growth inhibition of human SF539 cells; conditions: for TGI: read-out: pTGI (converted)
# ACHN = test: Growth inhibition of human ACHN cells; conditions: for CC50: read-out: pLC50 (the source's name) (converted); for TGI: read-out: pTGI (converted)
# OVCAR-5 = test: Growth inhibition of human OVCAR5 cells; conditions: for TGI: read-out: pTGI (converted)
# NCI-H226 = test: Growth inhibition of human NCI-H226 cells; conditions: for TGI: read-out: pTGI (converted)
# OVCAR-4 = test: Growth inhibition of human OVCAR4 cells; conditions: for CC50: read-out: pLC50 (the source's name) (converted); for TGI: read-out: pTGI (converted)
# OVCAR-8 = test: Growth inhibition of human OVCAR8 cells
# SK-MEL-5 = test: Growth inhibition of human SK-MEL-5 cells; conditions: for TGI: read-out: pTGI (converted)
# SNB-75 = test: Growth inhibition of human SNB75 cells; conditions: for TGI: read-out: pTGI (converted)
# A549 [2] = test: Selectivity index, ratio of EC50 for human A549 cells to EC50 for SF295 cells
# In short: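 SF-295 cells were kept in RPMI 1640 and A549 in F-12, each with 10% FBS, pen-strep, amphotericin B and L-glutamine, at 37 °C and 5% CO2. Cells at 60% confluency were dosed for 44 h, then given 0.06 mg/mL MTT for 4 h (SF-295 in phenol-red-free RPMI). Acid/Triton/isopropanol stop was added overnight at 37 °C, and OD read at 540/650 nm. EC50 ratio is A549 over SF-295.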
# SW-620 = test: Growth inhibition of human SW620 cells
# [3] = Growth inhibition of human Hs 578T cells
# SK-MEL-28 = test: Growth inhibition of human SK-MEL-28 cells
# [4] = read-out: pLC50 (the source's name) (converted)
smiles,measurement,setting,value
COc1cc(CCc2cc(O)c(C/C=C(\C)CC/C=C(\C)CO)c(O)c2)cc2c1O[C@]1(C)CC[C@@H](O)C(C)(C)[C@H]1C2,GI50,MDA-MB-231,8.13 µM
same,LC50,MDA-MB-231,> 100 µM
same,TGI,MDA-MB-231,38 µM
same,GI50,Malme-3M,6.31 µM
same,LC50,Malme-3M,> 100 µM
same,TGI,Malme-3M,38 µM
same,GI50,MOLT-4,1.7 µM
same,LC50,MOLT-4,97.7 µM
same,TGI,MOLT-4,7.59 µM
same,GI50,DU-145,6.46 µM
same,LC50,DU-145,> 100 µM
same,TGI,DU-145,28.2 µM
same,GI50,A549 [1],4.9 µM
same,LC50 (50% lethal concentration),A549 [1],> 100 µM
same,TGI,A549 [1],95.5 µM
same,GI50,K562,3.09 µM
same,CC50,K562,64.6 µM
same,TGI,K562,12.9 µM
same,GI50,MCF7,2.95 µM
same,CC50,MCF7,53.7 µM
same,TGI,MCF7,12.9 µM
same,GI50,HCT-15,5.01 µM
same,LC50,HCT-15,> 100 µM
same,TGI,HCT-15,22.9 µM
same,GI50,MDA-MB-468,5.89 µM
same,LC50,MDA-MB-468,> 100 µM
same,TGI,MDA-MB-468,50.1 µM
same,GI50,SK-OV-3,8.51 µM
same,LC50,SK-OV-3,> 100 µM
same,TGI,SK-OV-3,31.6 µM
same,GI50,SF-539,2.29 µM
same,LC50,SF-539,33.9 µM
same,TGI,SF-539,11.7 µM
same,GI50,ACHN,5.25 µM
same,CC50,ACHN,> 100 µM
same,TGI,ACHN,35.5 µM
same,GI50,OVCAR-5,20.9 µM
same,"LC50 (lethal concentration, 50% cell kill)",OVCAR-5,> 100 µM
same,TGI,OVCAR-5,66.1 µM
same,GI50,NCI-H226,13.2 µM
same,LC50,NCI-H226,> 100 µM
same,TGI,NCI-H226,66.1 µM
same,GI50,OVCAR-4,11.5 µM
same,CC50,OVCAR-4,> 100 µM
same,TGI,OVCAR-4,45.7 µM
same,GI50,OVCAR-8,8.32 µM
same,CC50,OVCAR-8; [4],> 100 µM
same,TGI,OVCAR-8; read-out: pTGI (converted),64.6 µM
same,GI50,SK-MEL-5,3.39 µM
same,LC50,SK-MEL-5,33.1 µM
same,TGI,SK-MEL-5,11 µM
same,GI50,SNB-75,1.7 µM
same,LC50,SNB-75,> 100 µM
same,TGI,SNB-75,10.7 µM
COc1cc(/C=C/c2cc(O)c(CCC(C)C)c(O)c2)cc2c1O[C@]1(C)CC[C@@H](O)C(C)(C)[C@H]1C2,GI50,MDA-MB-231,1.74 µM
same,LC50,MDA-MB-231,39.8 µM
same,TGI,MDA-MB-231,11 µM
same,GI50,Malme-3M,1.41 µM
same,LC50,Malme-3M,63.1 µM
same,TGI,Malme-3M,12.3 µM
same,GI50,MOLT-4,0.0457 µM
same,LC50,MOLT-4,> 100 µM
same,TGI,MOLT-4,18.6 µM
same,GI50,DU-145,0.24 µM
same,LC50,DU-145,37.2 µM
same,TGI,DU-145,14.1 µM
same,Ratio EC50,A549 [2],10
same,GI50,A549 [1],0.166 µM
same,LC50 (50% lethal concentration),A549 [1],> 100 µM
same,TGI,A549 [1],17.4 µM
same,GI50,K562,1.17 µM
same,CC50,K562,> 100 µM
same,TGI,K562,> 100 µM
same,GI50,SW-620,0.214 µM
same,CC50,SW-620; [4],14.8 µM
same,TGI,SW-620; read-out: pTGI (converted),2.34 µM
same,GI50,MCF7,0.0427 µM
same,CC50,MCF7,> 100 µM
same,TGI,MCF7,2.4 µM
same,GI50,HCT-15,0.182 µM
same,LC50,HCT-15,26.3 µM
same,TGI,HCT-15,2.88 µM
same,GI50,MDA-MB-468,0.851 µM
same,LC50,MDA-MB-468,57.5 µM
same,TGI,MDA-MB-468,4.37 µM
same,GI50,SK-OV-3,11.5 µM
same,LC50,SK-OV-3,> 100 µM
same,TGI,SK-OV-3,97.7 µM
same,GI50,SF-539,0.0288 µM
same,LC50,SF-539,2.69 µM
same,TGI,SF-539,0.295 µM
same,GI50,ACHN,0.309 µM
same,CC50,ACHN,43.7 µM
same,TGI,ACHN,15.8 µM
same,GI50,OVCAR-5,10.7 µM
same,"LC50 (lethal concentration, 50% cell kill)",OVCAR-5,69.2 µM
same,TGI,OVCAR-5,26.9 µM
same,GI50,NCI-H226,0.692 µM
same,LC50,NCI-H226,> 100 µM
same,TGI,NCI-H226,3.55 µM
same,GI50,OVCAR-4,1.41 µM
same,CC50,OVCAR-4,> 100 µM
same,TGI,OVCAR-4,38 µM
same,GI50,[3],0.0309 µM
same,CC50,[3]; [4],> 100 µM
same,TGI,[3]; read-out: pTGI (converted),0.166 µM
same,GI50,SK-MEL-5,0.0832 µM
same,LC50,SK-MEL-5,4.47 µM
same,TGI,SK-MEL-5,1.51 µM
same,GI50,SK-MEL-28,0.123 µM
same,CC50,SK-MEL-28; [4],37.2 µM
same,TGI,SK-MEL-28; read-out: pTGI (converted),11.2 µM
same,GI50,SNB-75,0.0603 µM
same,LC50,SNB-75,39.8 µM
same,TGI,SNB-75,11.2 µM
